This note sets out measurements from ChEMBL document CHEMBL4371029, “Design, synthesis and evaluation of N2,N4-diaminoquinazoline based inhibitors of phosphodiesterase type 5” (Bioorg Med Chem Lett, 2019).

In brackets after ≈: the same amount, converted by molar mass.

Series [1] has as its target cGMP-specific 3',5'-cyclic phosphodiesterase (Rattus norvegicus, UniProt O54735). The experiment in a line: Inhibition of rat lung PDE5 using [3H]cGMP as substrate measured after 10 mins by scintillation counting method.
A short description of series [2]: Inhibition of histone activated chicken PDE6 using [3H]cGMP as substrate measured after 10 mins by scintillation counting method. Details: species or system Gallus gallus. A digest of the protocol:
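Radioactive enzyme assay adapted from Sonnenburg et al. IC50 is the concentration giving 50% enzyme inhibition. Percent inhibition at the highest concentration tested is also recorded.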

Series [3] in a line: Selectivity index, ratio of IC50 for histone activated chicken PDE6 to IC50 for rat lung PDE5.
A further series has as its system A549. The experiment in a line: Cytotoxicity against human A549 cells after 72 hrs by MTT assay. The class given is cell-based. Conditions: A549, 72 h. A digest of the protocol: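 A549 adenocarcinomic human alveolar basal epithelial cells (ATCC CCL-185). Viability read by MTT; result expressed as IC50.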
On the technique in general: Formazan colour is commonly taken as a measure of viable cells.

Series [4] can be described thus: Selectivity index, ratio of IC50 for human A549 cells to IC50 for rat lung PDE5.
Series [5] in a line: Equilibrium solubility of the compound in pH 7.4 phosphate buffer saline at 1 mg sonicated for 1 hr followed by 6 hrs incubation by shake flask method. It is filed as physicochemical. The settings on record: phosphate buffered saline.
A further series concerns Artery. As to the kind of experiment: Vasorelaxant activity in Wistar rat endothelium intact pulmonary artery rings assessed as inhibition of phenylephrine-induced contraction. It is filed as functional, tissue-based.

On to `Clc1cnc(Nc2ccccc2)nc1NCc1ccccc1`, for which the IC50 (in general, the concentration that inhibits the measured activity by half) in series [1] was above 10 µM; in series [2], 33.5 µM.
In the case of `COc1cc2nc(Nc3cccc(S(N)(=O)=O)c3)nc(NCc3ccccc3)c2cc1OC`, in series [1], the IC50 was 0.218 µM.
As for `COc1cccc(CNc2nc(Nc3cccc(S(N)(=O)=O)c3)nc3ccccc23)c1`, the IC50 in series [1] came out at 0.35 µM.
With `c1csc(CNc2nc(Nc3ccc(N4CCOCC4)cc3)nc3ccccc23)c1`, the 50% inhibitory concentration (IC50) is 0.514 µM in series [1], 0.61 µM in series [2] and 11.4 µM in the series with A549. For the same compound, the Ratio IC50 stood at 1.19 in series [3] and 22 in series [4]. The thermodynamic solubility (commonly the concentration in solution at equilibrium with solid) at 6 h in series [5] turned out to be 480 µM (≈ 200 µg/mL).
Compound `Cc1cc(Nc2nc(Nc3cccc(S(N)(=O)=O)c3)nc3ccccc23)n[nH]1` yielded an IC50 in series [1] of 3.71 µM.
Regarding `NS(=O)(=O)c1cccc(Nc2nc(NCc3ccccc3)c3ccccc3n2)c1`, the values for the concentration for half-maximal inhibition (IC50) (in series [1]; in series [2]; with A549) were 0.072 µM, 0.332 µM and 11.2 µM, respectively. The Ratio IC50 was 4.61 in series [3] and 155 in series [4]. In the series on Artery, the EC50 (usually the concentration that produces a half-maximal response) was 1.63 µM. This compound also had a solubility (thermodynamic) at 6 h in series [5] of 1370 µM (≈ 556 µg/mL).
Consider `NS(=O)(=O)c1cccc(Nc2nc(NCc3cccs3)c3ccccc3n2)c1`, for which the IC50 turned out to be 0.089 µM in series [1], 0.36 µM in series [2] and 15 µM in the series on A549. For the same compound, the Ratio IC50 in series [3] was determined as 4.04; in series [4], 169. The EC50 with Artery is 2.28 µM. The compound further registered a solubility (thermodynamic) at 6 h in series [5] of 340 µM (≈ 140 µg/mL).
Consider `NC(=O)c1cccc(Nc2nc(NCc3cccs3)c3ccccc3n2)c1`, for which the IC50 in series [1] amounted to 0.29 µM.
In the case of `COc1cccc(CNc2nc(Nc3cccc(S(N)(=O)=O)c3)nc3cc(OC)c(OC)cc23)c1`, the IC50 in series [1] was 0.443 µM.
Same read-out and setting: then `COc1cc2nc(Nc3cccc(S(N)(=O)=O)c3)nc(NCc3cccs3)c2cc1OC`, with 0.555 µM.
The compound `NS(=O)(=O)c1ccc(Nc2nc(NCc3cccs3)c3ccccc3n2)cc1` displayed an IC50 in series [1] of 0.224 µM. Against the preceding compound, the IC50 is about 2.5-fold lower.
In the case of `NS(=O)(=O)c1cccc(Nc2nc(NCc3ccco3)c3ccccc3n2)c1`, the figures for the IC50 (in series [1]; in series [2]; with A549) were 0.116 µM, 0.19 µM and 26.9 µM, respectively. For the same compound, the Ratio IC50 came to 1.64 in series [3] and 232 in series [4]. The same compound displayed a solubility (thermodynamic) at 6 h in series [5] of 380 µM (≈ 150 µg/mL).
As to `NS(=O)(=O)c1ccc(Nc2nc(NCc3ccccc3)c3ccccc3n2)cc1`, the IC50 in series [1] is 0.946 µM.
Same read-out and setting: then `c1ccc(Nc2nc(NCc3cccs3)c3ccccc3n2)cc1`, with 1.44 µM; and `CN(C)S(=O)(=O)c1ccc(Nc2nc(NCc3ccccc3)c3ccccc3n2)cc1`, with 1.26 µM.
In the case of `O=C(Nc1ccccc1)Nc1ccc(Nc2nc(NCc3cccs3)c3ccccc3n2)cc1`, the half-maximal inhibitory concentration (IC50) in series [1] worked out at 0.775 µM.
`NC(=O)c1ccc(Nc2nc(NCc3cccs3)c3ccccc3n2)cc1` had an IC50 in series [1] of 0.177 µM. This IC50 lies about 4.4-fold lower than the previous one.
Compound `COc1cc2nc(Nc3cccc(S(N)(=O)=O)c3)nc(NCc3ccco3)c2cc1OC` showed an IC50 in series [1] of 0.284 µM.
Consider `CCCc1nn(C)c2c(=O)[nH]c(-c3cc(S(=O)(=O)N4CCN(C)CC4)ccc3OCC)nc12`, for which the IC50 in series [2] was 0.013 µM. The EC50 with Artery amounted to 0.14 µM.
Turning to `c1ccc(CNc2nc(Nc3ccc(N4CCOCC4)cc3)nc3ccccc23)cc1`, the IC50 in series [1] is 0.525 µM; in series [2], 0.45 µM; in the series with A549 it was 12.1 µM. Moreover, the Ratio IC50 in series [3] was 0.86; in series [4], 23. For the same compound, the thermodynamic solubility at 6 h in series [5] was 600 µM (≈ 247 µg/mL).
Take `c1ccc(CNc2nc(Nc3ccccc3)nc3ccccc23)cc1`: the IC50 came to 1.38 µM in series [1], 0.89 µM in series [2] and 12.3 µM in the series on A549. Also, the values for the Ratio IC50 in series [3] and in series [4] were 0.65 and 9, respectively. The solubility (thermodynamic) at 6 h in series [5] was 410 µM (≈ 134 µg/mL).
